Data published in ChEMBL document CHEMBL4152283, “Discovery of potent and novel smoothened antagonists via structure-based virtual screening and biological assays” (Eur J Med Chem, 2018).
Calls of active or inactive are those of the source. The rule behind the calls is not given here.

molecular target: T1, Protein smoothened (Homo sapiens, UniProt Q99835); assay: Antagonist activity at Smo receptor (unknown origin); assay type: functional
T1 sequence (Q99835 whole entry): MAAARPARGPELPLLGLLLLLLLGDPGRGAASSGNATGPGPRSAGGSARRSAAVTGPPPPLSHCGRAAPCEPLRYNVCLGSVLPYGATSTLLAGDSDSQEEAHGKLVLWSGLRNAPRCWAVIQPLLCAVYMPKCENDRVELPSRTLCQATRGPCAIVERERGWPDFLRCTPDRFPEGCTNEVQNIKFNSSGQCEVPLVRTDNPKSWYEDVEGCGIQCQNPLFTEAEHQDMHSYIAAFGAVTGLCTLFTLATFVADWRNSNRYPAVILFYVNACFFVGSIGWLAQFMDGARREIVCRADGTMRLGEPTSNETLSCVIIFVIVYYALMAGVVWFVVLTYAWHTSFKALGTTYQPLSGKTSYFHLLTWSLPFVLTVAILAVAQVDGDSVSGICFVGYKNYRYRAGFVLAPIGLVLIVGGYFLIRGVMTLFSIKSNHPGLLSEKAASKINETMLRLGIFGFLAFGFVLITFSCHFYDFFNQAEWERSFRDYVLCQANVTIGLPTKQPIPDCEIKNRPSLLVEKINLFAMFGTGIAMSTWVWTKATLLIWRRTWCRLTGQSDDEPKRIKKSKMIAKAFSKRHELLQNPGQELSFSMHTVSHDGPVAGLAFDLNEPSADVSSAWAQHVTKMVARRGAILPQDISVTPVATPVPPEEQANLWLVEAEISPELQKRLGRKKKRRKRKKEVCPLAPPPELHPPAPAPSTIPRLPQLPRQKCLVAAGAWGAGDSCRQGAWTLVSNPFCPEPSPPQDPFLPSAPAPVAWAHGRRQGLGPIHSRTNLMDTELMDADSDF

| IC50 [nM] | SMILES |
| --- | --- |
| 10 | COc1cc(C(=O)NC(=N)Nc2cccc(NC(=O)c3ccc(-c4ccccc4)cc3)c2)cc(OC)c1OC |

molecular target: T1, Protein smoothened; assay: Displacement of BODIPY-Cyclopamine from human HA-tagged Smo receptor expressed in human U2OS cells at 3 to 1000 nM by DAPI staining based fluorescence microscopic method; assay type: cell-based
In short: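 Puromycin-selected U2OS clone expressing HA-tagged human Smo, seeded 10,000 cells/well in 10% serum DMEM and cultured 48 h at 37 °C. Cells fixed in 4% PFA for 20 min, DAPI (5 µg/mL) for 10 min, PBS washes, then 2 h at room temperature with 100 nM BODIPY-cyclopamine plus serially diluted compound. PBST washes, automated high-content fluorescence imaging, data normalized to GDC-0449. Sigmoidal fit for IC50. Ki by Cheng-Prusoff using probe Kd 255 ± 57 nM.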

| inhibition | SMILES |
| --- | --- |
| Active | Cc1ccc(NCc2cccn2-c2nnc(N3CCC(C(=O)NC4CCCCC4C)CC3)s2)cc1 (stereo not given) |

molecular target: Protein smoothened (Mus musculus, UniProt P56726); assay: Antagonist activity at Smo receptor in mouse NIH/3T3 cells harboring GRE-Luc assessed as inhibition of SAG-induced Hh signaling pathway co-incubated with SAG measured after 48 hrs by luciferase reporter gene assay
Sequence (P56726 whole entry): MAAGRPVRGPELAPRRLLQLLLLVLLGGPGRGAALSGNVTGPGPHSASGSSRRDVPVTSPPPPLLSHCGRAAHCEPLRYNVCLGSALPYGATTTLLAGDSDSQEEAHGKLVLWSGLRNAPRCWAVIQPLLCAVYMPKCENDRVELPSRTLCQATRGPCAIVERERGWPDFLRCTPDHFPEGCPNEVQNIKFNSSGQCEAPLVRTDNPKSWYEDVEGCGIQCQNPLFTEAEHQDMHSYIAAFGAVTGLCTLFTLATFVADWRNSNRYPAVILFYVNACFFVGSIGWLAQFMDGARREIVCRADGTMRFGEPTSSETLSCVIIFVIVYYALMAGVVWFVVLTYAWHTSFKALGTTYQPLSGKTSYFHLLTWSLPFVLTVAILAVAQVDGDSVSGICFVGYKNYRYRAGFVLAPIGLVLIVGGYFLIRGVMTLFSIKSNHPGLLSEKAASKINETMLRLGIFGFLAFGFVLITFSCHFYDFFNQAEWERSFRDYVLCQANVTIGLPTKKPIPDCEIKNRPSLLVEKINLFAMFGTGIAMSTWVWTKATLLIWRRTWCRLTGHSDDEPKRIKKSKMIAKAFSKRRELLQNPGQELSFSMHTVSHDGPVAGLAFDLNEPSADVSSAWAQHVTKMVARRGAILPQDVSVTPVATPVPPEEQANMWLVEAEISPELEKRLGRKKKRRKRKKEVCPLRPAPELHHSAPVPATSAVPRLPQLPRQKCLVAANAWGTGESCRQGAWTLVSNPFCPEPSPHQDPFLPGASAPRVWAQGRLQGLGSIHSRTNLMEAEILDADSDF

| IC50 [µM] | SMILES |
| --- | --- |
| 0.95 | Cc1oc(-c2cccc(Cl)c2)nc1CN1CCC(C(=O)NC2CCCc3ccccc32)CC1 (stereo not given) |
| 7.6 | Cc1ccc(NCc2cccn2-c2nnc(N3CCC(C(=O)N4CCC(O)C4)CC3)s2)cc1 (stereo not given) |
| 1.1 | Cc1ccc(NCc2cccn2-c2nnc(N3CCC(C(=O)NCC(C)C)CC3)s2)cc1 |
| 4.6 | Cc1ccc(-c2cc3c(N4CCC(C(=O)NC(C)c5ccccc5)CC4)nccn3n2)cc1C (stereo not given) |
| > 10 | CC1CCN(C(C)CNC(=O)c2ccc3c(c2)NC(=O)C(CS(=O)(=O)Cc2ccc(F)cc2Cl)N3)CC1 (stereo not given) |
| 2.4 | O=C(Nc1ccc(N2CCN(Cc3ccccc3O)CC2)nc1)c1ccccc1C(F)(F)F |
| > 10 | COc1ccc(Cl)cc1NC(=O)c1ccc(-n2nc(OCc3cccc(F)c3)ccc2=O)cc1 |
| 0.047 | Cc1ccc(NCc2cccn2-c2nnc(N3CCC(C(=O)NC4CCCCC4C)CC3)s2)cc1 (stereo not given) |
| > 10 | COc1ccc2[nH]cc(CCNC(=O)c3ccccc3NC(=O)c3nsc4ccccc34)c2c1 |
| 1.2 | O=C(Nc1cccc(N2CCCN(Cc3ccc(F)c(F)c3)C2=O)c1)OCc1ccccc1 |
| 4.3 | Cc1ccc(NCc2cccn2-c2nnc(N3CCC(C(=O)N4CCCC4)CC3)s2)cc1 |
| 0.058 | Cc1ccc(NCc2cccn2-c2nnc(N3CCC(C(=O)NC4CCCCC4C)CC3)s2)nc1 (stereo not given) |

Further lines, the molecule ahead of its results:

| SMILES | IC50 [µM] |
| --- | --- |
| CC(C)c1ccc(NC(=O)c2cc(S(=O)(=O)N3CCN(c4ccccc4F)CC3)ccc2F)cc1 | > 10 |
| CCn1cc(C(=O)O)c(=O)c2cc(F)c(N3CCN(C(=S)NC(=O)Cc4ccc(Cl)cc4)CC3)cc21 | > 10 |
| Cc1ccc(NCc2cccn2-c2nnc(N3CCC(C(=O)NC(C)C)CC3)s2)cc1 | 1.2 |
| Cc1ccc(NCc2cccn2-c2nnc(N3CCC(C(=O)NC4CCCCC4)CC3)s2)cc1 | 0.66 |
| Cc1c(C(=O)NC2CCCCC2)sc2ncn(CC(=O)Nc3cccc(C(F)(F)F)c3)c(=O)c12 | > 10 |
| Cc1ccc(NCc2cccn2-c2nnc(N3CCC(C(=O)NC4CC4)CC3)s2)cc1 | 4.2 |
| Cc1ccc(NCc2cccn2-c2nnc(N3CCC(C(=O)NCC4CC4)CC3)s2)cc1 | 1.7 |
| COc1ccc(-n2nc(C(=O)NCC(=O)Nc3nc4ccccc4s3)c3ccccc3c2=O)cc1 | > 10 |
| Cc1ccc(NC(=O)CSc2nc3ccc(NC(=O)c4ccccc4Cl)cc3s2)cc1Cl | > 10 |
| CN(C(=O)Cn1c(=O)n(CCCC(=O)NCc2ccccc2)c(=O)c2sccc21)c1ccccc1 | > 10 |
| O=C(CSc1nnc(CNC(=O)c2cccs2)n1-c1ccccc1)Nc1nc2ccccc2s1 | > 10 |
| Cc1ccc(NCc2cccn2-c2nnc(N3CCC(C(=O)NC4CCCC4)CC3)s2)cc1 | 0.53 |
| CCNC(=O)C1CCN(c2nnc(-n3cccc3CNc3ccc(C)cc3)s2)CC1 | 5.2 |
| COc1cccc2c1OC1(C)CC2NC(=O)N1c1cccc(C(=O)N2CCN(c3ccccc3F)CC2)c1 (stereo not given) | > 10 |
| O=C1CC(NC2CCN(c3ccc(C(F)(F)F)cn3)CC2)C(=O)N1c1ccc(F)cc1 (stereo not given) | > 10 |
| Cc1cccc(CNC(=O)Cc2cccc(N(Cc3ccccc3)C(=O)c3ccc(C#N)cc3)c2)c1 | > 10 |
| Cc1ccc(NCc2cccn2-c2nnc(N3CCC(C(=O)NCC(C)(C)O)CC3)s2)cc1 | 4.3 |
| COc1cc(F)ccc1S(=O)(=O)NCCNc1nc(-c2ccc(F)cc2)nc2ccccc12 | > 10 |
| Cc1ccc(NCc2cccn2-c2nnc(N3CCC(C(=O)NC4CCCCC4C)CC3)s2)cn1 (stereo not given) | 0.24 |
| CC1Cc2ccccc2N1C(=O)c1ccc(=O)n(CCC(=O)N2CCN(c3ccccc3)CC2)n1 (stereo not given) | 3 |
| CCC(Sc1nnc2c(=O)n(-c3ccc(C)c(C)c3)ccn12)C(=O)Nc1ccccc1C (stereo not given) | > 10 |
